Measurements collected from several papers.
Compare with care: the assays were run in different laboratories.
Cell line: MDA-MB-468
Observed: cell growth or viability

Structure (SMILES)	method	time	IC50
COc1ccc(Br)cc1/C=C/C(=O)c1ccc(NC(C)=O)cc1	MTT	48 h	2.4 µM
O=S(=O)(NN=Cc1cn(CCN2CCOCC2)c2ccccc12)c1ccccc1	MTT	48 h	47 µM
N=C(N)c1ccc(-c2ccc(-c3ccccc3)o2)cc1	MTT	–	0.66 µM
O=S(=O)(NN=Cc1cn(CCN2CCOCC2)c2ccccc12)c1cccc2ncccc12	MTT	48 h	32.2 µM
COc1ccc(/C=C/C(=O)c2cc(Br)ccc(=O)c2O)cc1	MTT	72 h	6.6 µM
COc1cccc2c1C(=O)c1c(O)c3c(c(O)c1C2=O)C[C@@](O)(C(=O)CO)C[C@@H]3O[C@H]1C[C@H](N)[C@H](O)[C@H](C)O1	resazurin	72 h	0.1 µM
CCN1CCN(Cc2ccc(Nc3ncc(F)c(-c4cc(F)c5nc(C)n(C(C)C)c5c4)n3)nc2)CC1	CCK-8	–	0.711 µM
O=C(CSc1nc2ccc(N=Cc3ccc(Sc4nnnn4-c4ccccc4)o3)cc2s1)N1CCOCC1	MTT	48 h	26.9 µM
O=S(=O)(NN=Cc1cn(CCN2CCOCC2)c2ccccc12)c1ccc(-c2ccccc2)cc1	MTT	48 h	32 µM
CN(C)c1ccc(/C=C/c2ccnc3ccc4ccccc4c23)cc1	MTT	–	0.12 µM
CCc1ccc(N2NC(=O)/C(=C/c3ccc(-c4ccc(S(=O)(=O)Nc5nccs5)cc4)o3)C2=O)cc1	MTT	48 h	44 µM
COc1ccc(S(=O)(=O)NN=Cc2cn(CCN3CCOCC3)c3ccccc23)cc1	MTT	48 h	43.3 µM
Oc1ccc(/C=C/c2cc(O)cc3c2C(c2cc(O)cc(O)c2)C(c2ccc(O)c(O)c2)O3)cc1 (centres unmarked)	MTT	–	18 µM
COc1cccc2c1C(=O)c1c(O)c3c(c(O)c1C2=O)C[C@@](O)(C(=O)CO)C[C@@H]3O[C@H]1C[C@H](N)[C@H](O)[C@H](C)O1	MTT	48 h	0.08 µM
Oc1ccc(N=Nc2ccccc2)c2ccccc12	MTT	–	4.9 µM
CC(=O)Nc1nc(C)c(-c2csc(Nc3ccccc3)n2)s1	MTT	72 h	11.1 µM
COc1ccccc1N=Nc1c(O)ccc2ccccc12	MTT	–	21 µM
O=S(=O)(NN=Cc1cn(CCN2CCOCC2)c2ccccc12)c1ccc(F)cc1	MTT	48 h	15 µM
COc1cc2cc(OC)c3cc4c(cc3c2c(OC)c1OC)OCO4	MTT	–	21 µM
COc1cc(/C=C2\SC(=O)NC2=O)ccc1OCc1ccc(Cl)cc1Cl	MTT	72 h	64.1 µM
